Assay results reported in ChEMBL document CHEMBL1141277, “New phenylpropenoids, bis(1-phenylethyl)phenols, bisquinolinone alkaloid, and anti-inflammatory constituents from Zanthoxylum integrifoliolum” (J Nat Prod, 2007).

System: Neutrophil
Assay: Antiinflammatory activity in human neutrophils assessed as fMLP-induced superoxide release after 5 mins by spectrometry
Type: functional, cell-based
In short: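 Neutrophils isolated from venous blood of healthy volunteers (20–35 years) by double-gradient Ficoll–Hypaque centrifugation, with hypotonic lysis of red cells. Cells at 1 × 10^6 cells/mL pretreated with test agents (100 µmol/L) at 37 °C for 5 min. Then stimulated with fMLP (1 µmol/L) with ferricytochrome c (0.5 mg/mL). Extracellular O2•– read continuously at 550 nm. Inhibition % = [(control−resting)−(compound−resting)]/(control−resting) × 100.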

Row | IC50 [µM] | Compound
1 | 19.3 | COc1cc([C@H]2Oc3c(OC)cc(/C=C/C=O)cc3[C@@H]2CO)cc(OC)c1O
2 | > 100 | CC(c1ccccc1)c1ccc(O)c(C(C)c2ccccc2)c1 (centres undefined)
3 | > 100 | COc1cc2ccc(=O)oc2cc1OC [SCOPARONE]
4 | 32.5 | CC(C)Cc1ccc(C(C)C(=O)O)cc1 (centres undefined) [IBUPROFEN]
5 | 47.1 | COc1cc2ccc(=O)oc2c(OC)c1OC [FRAXIDIN METHYL ETHER]
6 | 31.9 | COc1cc([C@H]2Oc3c(OC)cc(/C=C/C=O)cc3[C@@H]2CO)ccc1O
7 | > 100 | COc1cc(/C=C/CO)ccc1OCC=C(C)C
8 | > 100 | C[C@H](c1ccccc1)c1cccc([C@@H](C)c2ccccc2)c1O
9 | 4.28 | Cn1c(=O)c2c(c3ccccc31)OC(C)(C)C=C2
10 | > 100 | Cn1c(=O)c2c(c3ccccc31)O[C@]1(C)C[C@@H]3c4c(c5ccccc5[nH]c4=O)OC(C)(C)[C@H]3[C@H]2C1
11 | 9.64 | CC(C)=CCOc1ccc(/C=C/CO)cc1 [EVOFOLIN C]
12 | > 100 | Cn1c(=O)c2c(c3ccccc31)OC(C)(C)[C@@H]1[C@@H]2C[C@]2(C)C[C@H]1c1c(c3ccccc3n(C)c1=O)O2 [PARAENSIDIMERIN C]
13 | 77.5 | COc1cc2oc(=O)ccc2cc1O [ISOSCOPOLETIN]
14 | 32.5 | CC(C)(O)[C@H](O)COc1ccc(/C=C/CO)cc1
15 | 57.3 | COc1c2[nH]c3occc3c(OC)c-2ccc1=O [HAPLOPINE]
16 | > 100 | COc1c2ccoc2nc2c(OC)cccc12 [GAMMA-FAGARINE]
17 | 75.1 | CC(C)=CCc1cc(/C=C/CO)ccc1O
18 | > 100 | COc1cc(C=O)cc(OC)c1O [SYRINGALDEHYDE]
19 | 11.8 | COc1cc([C@@H]2Oc3c(OC)cc(/C=C/CO)cc3[C@H]2CO)cc(OC)c1O
